High-throughput results (PubChem BioAssay)
Shown is part of a subset that was picked to be rich in hits.
H69AR inhibit – growth inhibitors of human H69AR lung tumor cells; AID 598; 85,000 compounds, 6% hits; viability, % at 10 µM; H69AR lung tumor viability, ATP luminescence, 72 h; stronger effect = lower value;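 active means viability at or below 40%; inactive means viability above 40%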;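 further: multidrug resistant small cell line overexpressing MRP-1 efflux transporter; 100% = mean luminescence of untreated control wells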
Fibroblast inh – blocks proliferation of human lung fibroblasts; LL 47 human lung fibroblast viability, ATP luminescence; stronger effect = lower value; viability, % at 10 µM; 85,000 compounds, 1.1% hits; AID 719;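 active means viability at or below 50% in the single dose screen; inactive means viability above 50%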;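 further: compound exposure lasted 72 h before the ATP readout; 100% = median luminescence of untreated cell-only wells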
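Times – overnight cell rest, 72 h compound treatment at 37 °C · Test system – human lung fibroblast line LL 47, low passage · Amount – 1,150 cells in each well · Controls – cell-only wells, no compound · Doses – 0.1% DMSO in all compound wells · Measured by – CellTiter-Glo luminescence · Buffer or medium – IMEM plus 15% FBS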
HCT116 PTEN-null – suppresses growth of cells with PTEN deletion. HCT116 PTEN-null viability, CellTiter-Glo, 60 h; stronger effect = lower value. viability, % at 10 µM. 140,000 compounds, 1.2% hits;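 active means viability at or below a set limit, 4 SD under the median of all tested compounds, cut at about 3.7% in these data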;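 further: PTEN knockout HCT116 line with beta catenin targeted HCT116 as companion control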
HUVEC prolif 384 – blocks proliferation of human endothelial cells; HUVEC proliferation, CellTiter-Glo luminescence, 72 h; stronger effect = lower value; viability, % at 10 µM (by protocol); 86,000 compounds, 1.1% hits;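 active means viability at or below 30%; inactive means viability above 30%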;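 further: 100% = median luminescence of DMSO-only cell control wells on each plate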
HCT116 bCat-KO – beta-catenin-lacking colon tumor cell growth suppression; HCT116 beta-catenin knockout viability, CellTiter-Glo, 60 h; stronger effect = lower value; viability, % at 10 µM; 140,000 compounds, 1.5% hits; AID 818;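 active means viability at or under a set limit, the compound median less 4 SD, cut at about 6% in these data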;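 further: 0% = Hyamine 1622 control at 20 µM and 100% = untreated cell control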
* marks the source's active call; other numbers are inactive results; · = not tested or not shown.

SMILES	H69AR inhibit	Fibroblast inh	HCT116 PTEN-null	HUVEC prolif 384	HCT116 bCat-KO
Cn1c(C(=O)Nc2ccc3c(c2)OCO3)cc2c(=O)n(C)c3ccccc3c21	31*	57	78	72	81
O=C(CCCCCn1c(=O)[nH]c2ccccc2c1=O)NCCCN1CCN(c2ccccc2F)CC1	103	95	90	86	87
C=CCNC(=O)c1ccccc1NC(=O)c1ccc(Cl)c(S(=O)(=O)Nc2ccccc2)c1	·	·	36	·	44
COc1ccc(/C=C/c2nnc(NC(=O)CSc3ccc(Cl)cc3)s2)cc1	·	·	62	·	74
O=C(N/N=C/c1ccco1)C1COc2ccccc2O1 (configuration not stated)	·	·	96	·	90
N#CCCS(=O)(=O)c1nnnn1-c1ccccc1	0.4*	67	·	58	·
Cc1cc2cc(CN(Cc3ccc4c(c3)OCO4)C(=O)c3ccco3)c(=O)[nH]c2cc1C	33*	96	30	74	42
CC1Cc2ccccc2N1C(=O)c1ccnc(C(C)(C)C)c1 (configuration not stated)	87	94	82	97	83
COc1ccc(OC)c(S(=O)(=O)N(C)CC(=O)N2CCN(c3ccc(F)cc3)CC2)c1	95	18*	86	101	87
CCCCN(CC)C(=O)CSc1nc2ccccc2c(=O)n1CC1COc2ccccc2O1 (configuration not stated)	61	89	67	90	78
Cc1cc(N2CCCCC2)n2ncc(-c3ccc(Cl)cc3)c2n1	58	83	79	79	74
c1ccc(-c2csc3ncnc(NCCN4CCOCC4)c23)cc1	54	81	68	79	70
O=C(Nc1ccccc1)c1ccc(OC(=O)c2cc3ccccc3o2)cc1	89	93	95	75	89
CC(=O)c1ccc(NC(=S)NC(=O)c2c(Cl)c(C)nn2C)cc1	·	·	100	·	99
CCCOc1ccc([C@@H]2C3CN(C(=O)OCC)CC=C3C(C#N)=C(N)C2(C#N)C#N)cc1OC (some centres not stated)	41	85	80	69	83
CCOC(=O)CNC(=O)CSc1nc2ncc(Br)cc2[nH]1	·	112	106	98	94
CCOCC(=O)Nc1ccc(S(=O)(=O)NCCc2ccccc2)cc1	15*	104	84	110	81
Cc1cc(NC(=O)c2cnn3c(C(F)F)cc(-c4ccccc4)nc23)no1	25*	90	83	76	95
O=C(Nc1cccc(-c2cnc3ccccc3n2)c1)c1cccc(NC(=O)c2ccco2)c1	8.1*	35*	71	17*	75
Cc1ccc(Cl)cc1NC(=O)Cn1cccc1	84	116	92	105	94
N#C/C(=C\c1ccc(OCC(N)=O)cc1)c1ccccc1	·	·	92	·	93
Cc1cnc(NC(=O)c2cc3c(s2)CCCC3)s1	24*	83	65	76	65
CCOc1ccc2cc(C#N)c(SCC(=O)NC(C)CC)nc2c1 (configuration not stated)	29*	102	93	68	95
CCCCCOc1ccc(CSC(=N)N)cc1[N+](=O)[O-]	·	·	1.3*	·	1.9*
CC1=C(C(=O)Nc2ccc(Cl)cc2)C2(CCCCC2)C(C(N)=O)C(=S)N1 (configuration not stated)	·	·	81	·	83
SMILES	H69AR inhibit	Fibroblast inh	HCT116 PTEN-null	HUVEC prolif 384	HCT116 bCat-KO
Cc1cc(C)n(-c2nnc(C)n2/N=C/c2cc(Br)ccc2OCc2ccccc2)n1	26*	67	10	41	9
COc1ccc(-c2coc3cc(OC)cc(O)c3c2=O)cc1	88	99	88	111	78
CCOC(=O)Cc1csc(Nc2ccc(Cl)cc2)n1	·	·	86	·	88
CCCOc1ccccc1N/C(=N/c1nc(C)cc(C)n1)NC(=O)Nc1ccc(Cl)cc1	·	·	61	·	60
Cn1c(N)c(C(=O)CCl)c(=O)n(C)c1=O	3.0*	76	94	89	85
Cc1ccc(-c2nnc(SCC(=O)Nc3ccc(S(=O)(=O)N4CCCCCC4)cc3)o2)cc1	8.8*	81	85	37	89
CCOCCCNC(=O)C1CCN(S(=O)(=O)c2c(C)noc2/C=C\c2ccc(OC)cc2)CC1	37*	94	·	80	·
O=C(CSc1nc(-c2ccco2)cc(C(F)(F)F)n1)Nc1ccc2c(c1)OCO2	24*	90	64	68	68
COC(=O)c1cc(COc2ccc3c(c2)oc(=O)c2ccccc23)c(C)o1	20*	98	47	25*	28
CCCCOc1cccc(C(=O)Nc2ccc(N3CCN(CC)CC3)cc2)c1	43	79	33	72	24
CC(C)NC(=O)C(OC(=O)c1ccccc1)C(OC(=O)c1ccccc1)C(=O)O (configuration not stated)	·	·	106	·	97
COc1ccc(-c2csc3nc(-c4ccc(C)cc4)oc(=O)c23)cc1OC	·	·	1.8*	·	1.7*
COc1ccc(N=C2NN=C(c3c(C)[nH]c4ccccc34)CS2)cc1	·	·	5	·	3.8*
